HMGR II inh – blocks class II HMG-CoA reductase of Enterococcus faecalis. 0.41% of 190,000 active. inhibition, % at 10 µM. purified E. faecalis HMGR, NADPH absorbance 340 nm kinetic;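 active = inhibition above a set limit, the median over all tested compounds plus 3 SD, cut at about 9.5% in these data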;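 note: enzyme runs in reverse so mevalonate oxidation gives rising NADPH absorbance; 0% = complete reaction with DMSO and 100% = background rate lacking mevalonate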
BB579 growth dn – chemicals that inhibit yeast BB579 growth in restrictive medium (lifespan-shortening candidates); S. cerevisiae BB579 growth, OD615, 48 h; inhibition, % at 10 µM; 0.51% of 140,000 active; AID 804;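 active = inhibition above a set limit, 3 SD over the mean compound inhibition, cut at about 44% in these data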
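System: Saccharomyces cerevisiae DeaD strain BB579, replicative lifespan model yeast. Buffer or medium: restrictive glucose-based CSMM-D medium. Doses: one dose, 10 µM compound with 0.25% DMSO. Timing: 4 h preincubation and 48 h exposure at 30 °C. Detection: turbidity as optical density at 615 nm. Benchmarks: amphotericin B 10 µg/mL, positive.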
MT stabilizer – microtubule stabilization, imaging screen | 0.83% of 200,000 active | % tubulin-high responders, % at 10 µM | HeLa tubulin immunostaining HCS, 24 h; share of cells brighter than vehicle mean+2SD;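 active = plate Z-score above 3 for both tubulin-high and condensed-nucleus cell shares, with cell loss under 80%, at 10 µM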;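 note: anti alpha tubulin signal scored within the nucleus-defined area of each cell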
RAM inhibit – yeast RAM network inhibition; inhibition, % at 50 µM; S. cerevisiae dse1pr::URA3 reporter, 5-FOA growth OD615, 2 d; analog-sensitive cbk1-as2 kinase mutant strain; AID 868; 1.8% of 190,000 active;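 active = inhibition above a set limit, 3 SD over mean compound inhibition, cut at about 8.4% in these data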;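 note: 0% = DMSO-only wells with no growth and 100% = 10 µM 1-NA-PP1 full growth; inhibition rescues growth on 5-FOA so higher OD means more RAM inhibition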
Yeast life ext – yeast lifespan extension | 0.68% of 130,000 active | S. cerevisiae growth with nicotinamide, OD615; deaD strain in restrictive glucose medium | inhibition of the nicotinamide effect, % at 10 µM;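 active = inhibition above a set limit, placed 3 SD over the median of all compounds, cut at about 26% in these data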;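 note: 0% = nicotinamide-treated wells and 100% = cells grown without nicotinamide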
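Buffer or medium: CSMM-D glucose medium, restrictive; test system: modified budding yeast, DeaD strain; compound: single dose 10 µM compound, 0.25% DMSO; schedule: culture preincubation 4 h, compound exposure 48 h, both 30 °C; detection: optical density (absorbance) at 615 nm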
bCat nuc transl – beta-catenin nuclear translocation modulation | AID 1665 | HeLa beta-catenin nuclear translocation, immunofluorescence imaging | nuclear translocation activity, % at 5 µM | 0.3% of 190,000 active;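 active = nuclear translocation activity above 50% at 5 µM, with a well cell count of 50 or more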;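 note: per-cell ratio of nuclear to cytoplasmic median beta-catenin stain intensity; plate controls were DMSO negative control for no effect and GSK-3 inhibitor IX positive control for full effect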
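test system = HeLa cells, endogenous beta-catenin | dosing = single 5 µM dose plus 0.02–20 µM confirmation series | times = compound treatment 24 h, 37°C, 5% CO2 | technique = beta-catenin immunofluorescence imaging with DAPI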
An asterisk follows results filed as active; / = no result given. Compounds with a hit are over-represented: about 3.5% of the library has one in this group of screens.

SMILES	HMGR II inh	BB579 growth dn	MT stabilizer	RAM inhibit	Yeast life ext	bCat nuc transl
COCc1ccc([C@@H]2C[C@H]3CN(Cc4ccccc4C)C(=O)[C@]34CCCN24)o1	0	/	4	0	/	3
O=C(/C=C/c1ccc(Br)o1)Nc1nnc(C2CC2)s1	/	/	/	/	/	2
O=C(CCC1CCCN(C(=O)c2ccc3[nH]ccc3c2)C1)N1CCN(c2ccccn2)CC1 (stereo not drawn)	0	/	2	1	/	1
CC(=O)c1ccc(NC(=O)CC23CC4CC(C2)CC(n2nnc(C)n2)(C4)C3)cc1	-3	/	1	1	/	0
Cc1ccc(C(=O)Nc2ccc3c(c2)CCC3)o1	-6	-1	2	0	-15	0
O=C1CCCc2cc3c(cc21)CC1(C3)Cc2cc3c(cc2C1)C(=O)CCC3	/	/	/	/	/	72*
COc1ccccc1C1=NOC(COc2ccc3c(C)cc(=O)oc3c2)C1 (stereo not drawn)	/	/	/	/	/	96*
CCc1nnc(NS(=O)(=O)c2ccc(NC(=O)/C=C/c3ccccc3Cl)cc2)s1	6	/	4	8.8*	/	-1
COc1ccc(C2CC(c3c(O)cc(C)oc3=O)=NCCS2)c(OC)c1 (stereo not drawn)	-5	16	10	3	-2	110*
CC(NC(=O)/C(=C/c1ccc(OC(F)F)cc1)c1ccccc1)c1ccccc1 (stereo not drawn)	0	-15	5	9.6*	17	2
CCOC(=O)CNc1nc(C(C)(C)C)nc2c1nnn2Cc1ccccc1Cl	-6	-12	3	10*	2	-4
C=CC(C)N1C(=O)S/C(=C\c2ccc(N3CCOCC3)cc2C)C1=O (stereo not drawn)	-2	-23	2	6	1	0
COc1cccc(CN2CCN(C3CCN(c4ccccc4C)CC3)CC2CCO)c1 (stereo not drawn)	11*	/	2	3	/	-2
Cc1nc(-c2ccc([N+](=O)[O-])cc2)sc1C(=O)O	-4	/	5	0	/	1
COc1ccc(CNC(=O)c2sc3nc4c(c(C(F)(F)F)c3c2N)CCC4)cc1	6	-41	2	3	5	-1
COCCN(C(=O)CSc1nnc(-c2cccc(OC)c2)n1C)c1c(N)n(Cc2ccccc2)c(=O)[nH]c1=O	2	/	3	1	/	0
CCCn1c(=O)c(C(=O)N/N=C/c2ccc(F)cc2)c(O)c2ccccc21	/	/	/	/	/	2
COc1ccccc1N1CCN(C(=O)COc2ccc(S(=O)(=O)NC(C)(C)C)cc2)CC1	-1	/	3	0	/	-3
CC(C)CC(=O)/C(=C\c1ccc(Cl)cc1Cl)n1cncn1	-3	61*	20	-1	-3	-2
C/C(=N\NC(=O)CN1CCN(S(=O)(=O)c2ccc(C)cc2)CC1)c1ccncc1	/	/	/	/	/	-2
ON/C=N/C(=S)Nc1ncc(C(F)(F)F)cc1Cl	18*	/	3	1	/	-6
CCc1[nH]nc2c1C(c1ccc(Br)s1)C(C#N)=C(N)O2 (stereo not drawn)	-4	-26	4	0	58*	/
O=C(NCC1CCCO1)C(c1cccs1)N(C(=O)Cn1nnc(-c2cccs2)n1)C1CCCC1 (stereo not drawn)	6	-46	4	6	/	-5
Cc1noc(C)c1COc1cccc(C(=O)Nc2ccc3c(c2)OCO3)c1	-2	/	17*	2	/	8
CC(=O)Nc1nc(C)c(Oc2ccccc2)c(=O)[nH]1	-4	-40	1	0	81*	-7
SMILES	HMGR II inh	BB579 growth dn	MT stabilizer	RAM inhibit	Yeast life ext	bCat nuc transl
C/C=C(/C)C(=O)OC(C)(C)[C@@H]1Cc2c(ccc3ccc(=O)oc23)O1	3	-36	2	2	10	-2
Cc1ccc(C(=O)N2CCN(c3ccccn3)CC2)cc1[N+](=O)[O-]	10*	/	3	2	/	0
CC(/C=N/n1c(COc2ccccc2)n[nH]c1=S)=C\c1ccccc1	-1	-2	2	8.4*	-11	0
CCOc1cc(S(=O)(=O)NCCc2cccc(C)c2)c(OCC)cc1-n1cnnn1	1	3	4	8.8*	-15	0
COc1cccc(/C=C/C(=O)Oc2ccc(C(=O)c3ccc(F)cc3)cc2)c1	-1	-21	3	8.7*	3	1
O=C(Nc1ccc(S(=O)(=O)Nc2ncccn2)cc1)c1cnc(Cl)c(Cl)c1	3	/	4	11*	/	0
Cc1ccc2nc(-c3ccc(NC(=S)NC4CC(C)(C)NC(C)(C)C4)cc3)sc2c1	-2	/	34	0	/	72*
